In article PMC2151622 (The Journal of General Physiology, 2007):
Positions count from the first letter of the chain named. Read-outs that look alike come from different tables or passages of the source.

What was measured:
Type in all cases: cell-based, rabbit
[1] = biological target: T1, D444C-EAAC1 (Oryctolagus cuniculus, UniProt P31597, D444C); assay: Blockade of sodium-dependent transient currents; conditions: for Decay time of transient currents blocked: at −100 mV
T1 sequence (P31597 1-524 D444C): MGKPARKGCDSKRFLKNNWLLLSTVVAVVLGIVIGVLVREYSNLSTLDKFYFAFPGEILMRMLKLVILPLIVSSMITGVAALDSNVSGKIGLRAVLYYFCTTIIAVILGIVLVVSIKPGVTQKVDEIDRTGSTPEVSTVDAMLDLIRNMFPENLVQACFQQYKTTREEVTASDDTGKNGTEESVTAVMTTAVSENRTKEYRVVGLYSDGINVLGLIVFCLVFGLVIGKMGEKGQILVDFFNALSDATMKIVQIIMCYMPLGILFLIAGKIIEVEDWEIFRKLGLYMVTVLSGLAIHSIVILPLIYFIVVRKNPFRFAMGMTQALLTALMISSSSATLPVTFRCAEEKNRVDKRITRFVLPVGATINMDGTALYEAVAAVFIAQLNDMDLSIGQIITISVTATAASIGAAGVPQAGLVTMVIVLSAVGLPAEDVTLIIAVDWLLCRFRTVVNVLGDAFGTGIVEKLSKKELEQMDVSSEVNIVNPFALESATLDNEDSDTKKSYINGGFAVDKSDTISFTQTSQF
Outline: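 Steps from −25 mV to −100…+40 mV. Transients taken as current without minus current with compound. Charge is the sum of integrals at −100 and +40 mV, normalised to 10 mM of the same compound. IC50 from a generalized Hill fit; decay from a first-order exponential; 3–10 oocytes.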

[2] = biological target: T2, D444E-EAAC1 (Oryctolagus cuniculus, UniProt P31597, D444E); assay: Blockade of sodium-dependent transient currents
T2 sequence (P31597 1-524 D444E): T1 sequence (P31597 1-524 D444C) with C444E
Outline: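 Oocytes expressing the mutant were voltage clamped in ND96 (pH 7.5, HEPES) and stepped from −25 mV. Transients are buffer current minus buffer-plus-compound current. Charge is the sum of current–time integrals at −100 and +80 mV, normalised to 1 mM L-aspartate or 15 mM succinate, and fitted to a generalized Hill equation. Decay constants come from a first-order exponential fit; mean ± SEM of 3–10 oocytes.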

[3] = biological target: T3, D444S-EAAC1 (Oryctolagus cuniculus, UniProt P31597, D444S); assay: Blockade of sodium-dependent transient currents; conditions: for Decay time of transient currents blocked: at −100 mV
T3 sequence (P31597 1-524 D444S): T1 sequence (P31597 1-524 D444C) with C444S
Outline: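 Oocytes expressing the mutant were clamped in sodium ND96 and given 250-ms pulses from −25 mV to −100…+40 mV, with and without compound; TBOA was added to a stopped bath. Isolated transients (without minus with compound) were integrated at −100 and +40 mV and summed. Charge was normalised to 10 mM of each compound and Hill-fitted; 4–6 oocytes. Decay came from an exponential fit; 3–10 oocytes.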

[4] = biological target: T4, WT-EAAC1 (Oryctolagus cuniculus, UniProt P31597); conditions: NaSCN-based buffer
T4 sequence (P31597 1-524): T1 sequence (P31597 1-524 D444C) with C444D
Outline: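 Two-electrode voltage clamp of oocytes in buffer with all NaCl replaced by NaSCN, grounded through a 2% agarose/2 M KCl bridge. Compounds were 2 mM; TBOA (10 μM) was added to a stopped bath. Steps from −25 mV to −100…+40 mV. Net steady-state current (with minus without) was normalised to the L-aspartate current at +40 mV; mean ± SEM of 3 oocytes (L-aspartate n = 6).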

[5] = biological target: T5, D444C mutant EAAC1 (Oryctolagus cuniculus, UniProt P31597, D444C); conditions: 10 min
T5 sequence (P31597 1-524 D444C): T1 sequence (P31597 1-524 D444C)

[6] = biological target: T6, T448A mutant EAAC1 (Oryctolagus cuniculus, UniProt P31597, T448A); assay: Uptake of D-[3H]-aspartate in Xenopus laevis oocytes expressing T448A; conditions: 20 min in ND96
T6 sequence (P31597 1-524 T448A): T1 sequence (P31597 1-524 D444C) with C444D, T448A

[7] = biological target: T7, D444N mutant EAAC1 (Oryctolagus cuniculus, UniProt P31597, D444N); assay: Blockade of transient currents
T7 sequence (P31597 1-524 D444N): T1 sequence (P31597 1-524 D444C) with C444N

SMILES: N[C@H](C(=O)O)[C@H](OCc1ccccc1)C(=O)O (racemic) [TBOA, DL-threo-β-benzyloxyaspartate]
- Decay time of transient currents blocked ([1]; D444C, 10 μM D,L-TBOA): 4.8 ± 0.3 ms
- IC50 ([1]; read-out: IC50 for substrates/blockers of charge movements, D444C, Xenopus oocytes, mean ± SEM): 1.9 ± 0.2 µM
- Decay time of transient currents blocked ([2]; 10 μM D,L-TBOA, at +80 mV): 5.6 ± 1.2 ms
- IC50 ([2]; read-out: IC50 for substrates/blockers of charge movements, Xenopus oocytes, mean ± SEM): 1.8 ± 0.4 µM
- Decay time of transient currents blocked ([3]; D444S, 160 μM D,L-TBOA): 6 ± 0.6 ms
- IC50 ([3]; read-out: IC50 for substrates/blockers of charge movements, D444S, Xenopus oocytes, mean ± SEM): 31 ± 8 µM
- Effect on the anion conductance ([4]; 10 μM D,L-TBOA): decreased

SMILES: N[C@H](CC(=O)O)C(=O)O [D-Aspartate, D-aspartate]
- IC50 [1]: 8 ± 1 µM
- Decay time of transient currents blocked ([1]; D444C, 10 mM compound): 18.4 ± 1 ms
- IC50 [3]: 1370 ± 360 µM
- Decay time of transient currents blocked ([3]; D444S, 10 mM compound): 12.8 ± 0.6 ms

SMILES: [3H]C(C(=O)O)C([3H])(N)C(=O)O [D-[^3H]-aspartate, D-[2,3-^3H]-aspartic acid]
- D-[3H]-aspartate uptake relative to WT-EAAC1 [5]: ~5%
- Uptake of D-[3H]-aspartate relative to WT [6]: ~20%

SMILES: NCCCC(=O)O [GABA]
- Inhibition of the transient currents ([3]; D444S, 5 mM, sodium 96 mM): unable to inhibit
- Effect on the anion conductance ([4]; 2 mM): not seen

SMILES: O=C(O)CCCC(=O)O [Glutarate, glutarate]
- IC50 [1]: 260 ± 40 µM
- Inhibition of transient currents of similar size as succinate ([3]; D444S, 2 mM, unpublished data): capable of inhibiting

SMILES: N[C@@H](CCC(=O)O)C(=O)O [L-Glutamate, L-glutamate]
- IC50 [1]: 29 ± 3 µM
- Decay time of transient currents blocked ([1]; D444C, 10 mM compound): 17.7 ± 1 ms
- IC50 ([2]; IC50 for substrates/blockers of charge movements, Xenopus oocytes, mean ± SEM): 24.4 ± 2.2 µM
- IC50 [7]: 718 ± 217 µM
- IC50 [3]: 1220 ± 160 µM
- Decay time of transient currents blocked ([3]; D444S, 10 mM compound): 11.0 ± 1.2 ms
